The text below walks through data of ChEMBL document CHEMBL1122443, “Synthesis and antitumor evaluation of selected 5,6-disubstituted 1(2)H-indazole-4,7-diones” (1983).

Activity calls are given as the source filed them. No cut-off for these calls is given here.

Assay [1] concerns Mus musculus. The assay is described as follows: Antitumor activity in CF1 mice bearing Ehrlich ascites carcinoma measured as percentage inhibition at 5 mg/kg. In kind it is functional. The method, boiled down: (§1)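 Ehrlich ascites model in male CF1 mice (22–25 g): 2 × 10⁶ cells ip on day 0, ip dosing days 1–8, kill on day 9. Percent inhibition = 100 − [(treated volume × treated ascrit)/(control volume × control ascrit)]. Greater than 80% was taken as significant. Vehicle was 0.05% Tween 80, alone or with 5% absolute EtOH. 6-Mercaptopurine was the positive control.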

In assay [2] the test system is Mus musculus. The assay is described as follows: Antitumor activity in CF1 mice bearing Ehrlich ascites carcinoma measured as survivors on day 9 at 3 mg/kg; 3/6. In kind it is functional.
Assay [3] has as its system Mus musculus. The assay is described as follows: Antitumor activity in CF1 mice bearing Ehrlich ascites carcinoma measured as ascites volume at 3 mg/kg. It is filed as functional. The method, boiled down:
(§2)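 Male CF1 mice (22–25 g) received 2 × 10⁶ Ehrlich carcinoma cells ip on day 0. Dosing was ip daily on days 1–8, with sacrifice on day 9. Ascites fluid volume per mouse and ascrit (packed cell volume) were measured for each group. Vehicle was 0.05% Tween 80, or 5% absolute EtOH in 0.05% Tween 80, used for both compound and control. 6-Mercaptopurine was the positive control.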

For assay [4], the system named is Mus musculus. The assay is described as follows: Antitumor activity in CF1 mice bearing Ehrlich ascites carcinoma measured as ascites volume at 5 mg/kg. It is filed as functional. The method, boiled down:
as §2

For assay [5], the system named is Mus musculus. The assay is described as follows: Average days survived for treated / average days survived for control at 1 (mg/kg); 10.2/9.2. In kind it is functional.
The test system of assay [6] is Mus musculus. The assay is described as follows: Antitumor activity in CF1 mice bearing Ehrlich ascites carcinoma measured as survivors on day 9 at 5 mg/kg; 5/5. It is filed as functional.
Assay [7] has as its system Mus musculus. The assay is described as follows: Antitumor activity in CF1 mice bearing Ehrlich ascites carcinoma measured as percentage inhibition at 3 mg/kg. In kind it is functional. The method, boiled down:
as §1

Assay [8] relates to Mus musculus. The assay is described as follows: Antitumor activity in CF1 mice bearing Ehrlich ascites carcinoma measured as percent ascrit packed cell volume at 3 mg/kg. In kind it is functional. The method, boiled down: as §2
Assay [9] deals with Mus musculus. The assay is described as follows: Antitumor activity in CF1 mice bearing Ehrlich ascites carcinoma measured as percent ascrit packed cell volume at 5 mg/kg. In kind it is functional. The method, boiled down:
as §2

For assay [10], the system named is Mus musculus. The assay is described as follows: Anti tumor activity in mice bearing lymphocytic leukemia P-388 at 1 mg/kg. It is filed as functional. The method, boiled down:
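Male BDF1 mice (20–23 g) were inoculated ip with 1 × 10⁶ P-388 leukemia cells on day 0. Compound was given ip once daily on days 1–14 in 0.05% Tween 80 vehicle, with a vehicle control group and 5-fluorouracil as positive control. Activity was scored as % T/C, average days survived treated/control, with >125% taken as significant.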

For assay [11], the system named is Mus musculus. The assay is described as follows: Antitumor activity in CF1 mice bearing Ehrlich ascites carcinoma measured as percentage inhibition at 8 mg/kg. In kind it is functional. The method, boiled down: as §1
Assay [12] deals with Mus musculus. The assay is described as follows: Antitumor activity in CF1 mice bearing Ehrlich ascites carcinoma measured as survivors on day 9 at 3 mg/kg; 5/6. It is filed as functional.
Assay [13] relates to Mus musculus. The assay is described as follows: Antitumor activity in CF1 mice bearing Ehrlich ascites carcinoma measured as ascites volume at 8 mg/kg. It is filed as functional. The method, boiled down: as §2
The subject of assay [14] is Mus musculus. The assay is described as follows: Antitumor activity in CF1 mice bearing Ehrlich ascites carcinoma measured as survivors on day 9 at 5 mg/kg; 4/6. It is filed as functional.
In assay [15] the test system is Mus musculus. The assay is described as follows: Antitumor activity in CF1 mice bearing Ehrlich ascites carcinoma measured as survivors on day 9 at 8 mg/kg; 4/6. It is filed as functional.
For assay [16], the system named is Mus musculus. The assay is described as follows: Antitumor activity in CF1 mice bearing Ehrlich ascites carcinoma measured as percentage inhibition at 3 mg/kg; IA= inactive. In kind it is functional, organism-based. Set-up: dose 3 mg/kg. The method, boiled down:
(§3)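 In the Ehrlich ascites model, male CF1 mice (22–25 g) received 2 × 10⁶ cells ip on day 0 and compound ip on days 1–8, with a vehicle of 0.05% Tween 80 ± 5% EtOH. Ascites volume and ascrit were taken on day 9. % inhibition = 100 − [(vol × ascrit, treated)/(vol × ascrit, control)], with >80% taken as significant.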

Assay [17] deals with Mus musculus. The assay is described as follows: Antitumor activity in CF1 mice bearing Ehrlich ascites carcinoma measured as percent ascrit packed cell volume at 8 mg/kg. In kind it is functional. The method, boiled down:
as §2

The test system of assay [18] is Mus musculus. The assay is described as follows: Antitumor activity in CF1 mice bearing Ehrlich ascites carcinoma measured as percentage inhibition at 1 mg/kg. In kind it is functional. The method, boiled down: as §3
Assay [19] concerns Mus musculus. The assay is described as follows: Antitumor activity in CF1 mice bearing Ehrlich ascites carcinoma measured as percentage inhibition at 10 mg/kg. It is filed as functional. The method, boiled down:
as §3

For assay [20], the system named is Mus musculus. The assay is described as follows: Antitumor activity in CF1 mice bearing Ehrlich ascites carcinoma measured as survivors on day 9 at 1 mg/kg; 6/6. In kind it is functional.
In assay [21] the test system is Mus musculus. The assay is described as follows: Antitumor activity in CF1 mice bearing Ehrlich ascites carcinoma measured as survivors on day 9 at 10 mg/kg; 5/6. In kind it is functional.
Assay [22] relates to Mus musculus. The assay is described as follows: Antitumor activity in CF1 mice bearing Ehrlich ascites carcinoma measured as survivors on day 9 at 12 mg/kg; 0/6. It is filed as functional.
In assay [23] the test system is Mus musculus. The assay is described as follows: Antitumor activity in CF1 mice bearing Ehrlich ascites carcinoma measured as ascites volume at 1 mg/kg. In kind it is functional. The method, boiled down: (§4)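 Ehrlich ascites cells (2 × 10⁶) were implanted ip in male CF1 mice (22–25 g) on day 0. Dosing was ip on days 1–8 in 0.05% Tween 80 or 5% EtOH/0.05% Tween 80, with vehicle controls. Mice were killed on day 9, and ascites fluid volume per mouse was measured.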

The subject of assay [24] is Mus musculus. The assay is described as follows: Average days survived for treated / average days survived for control at 1 (mg/kg); 10.8/9.2. In kind it is functional.
In assay [25] the test system is Mus musculus. The assay is described as follows: Antitumor activity in CF1 mice bearing Ehrlich ascites carcinoma measured as percent ascrit packed cell volume at 1 mg/kg. In kind it is functional. The method, boiled down:
(§5)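 CF1 male mice (22–25 g) were inoculated ip with 2 × 10⁶ Ehrlich cells on day 0 and treated ip on days 1–8 in 0.05% Tween 80 or 5% EtOH/0.05% Tween 80 vehicle. On day 9 the mice were sacrificed, and the ascrit (packed cell volume) of the ascites fluid was determined.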

Assay [26] has as its system Mus musculus. The assay is described as follows: Antitumor activity in CF1 mice bearing Ehrlich ascites carcinoma measured as percent ascrit packed cell volume at 10 mg/kg. In kind it is functional. The method, boiled down: as §5
Assay [27] has as its system Mus musculus. The assay is described as follows: Antitumor activity in CF1 mice bearing Ehrlich ascites carcinoma measured as ascites volume at 10 mg/kg. In kind it is functional. The method, boiled down: as §4

Compound `Cc1noc2c1C(=O)C(Cl)=C(Cl)C2=O` showed an inhibition in vivo at 5 mg/kg in the assay on Mus musculus [1] of 100%. The Survivors was 3 in the assay on Mus musculus [2] and 5 in the assay on Mus musculus [6]. For the same compound, the ascites volume with Mus musculus [3] and in the assay with Mus musculus [4] was 0 ml mouse-1 in each case. Also, the “Average survival (days)” value with Mus musculus [5] came out at 10.2. In the assay with Mus musculus [7], this compound had an inhibition in vivo at 3 mg/kg of 100%. Besides, the packed cell volume with Mus musculus [8] and in the assay on Mus musculus [9] was 0% throughout. Also, the T/C in the assay on Mus musculus [10] worked out at 111%.

In the assay with Mus musculus [1], `CC(=O)NC1=C(Cl)C(=O)c2c(cnn2C(C)=O)C1=O` returned an inhibition in vivo at 5 mg/kg of 95.6%. Besides, the inhibition in vivo at 8 mg/kg in the assay on Mus musculus [11] is 25.5%. Moreover, the Survivors with Mus musculus [12] stood at 5; in the assay on Mus musculus [14], 4; in the assay with Mus musculus [15], 4. Further, the ascites volume with Mus musculus [3] turned out to be 2.9 ml mouse-1; in the assay with Mus musculus [4], 0.3 ml mouse-1; in the assay with Mus musculus [13], 0.75 ml mouse-1. The inhibition result in the assay on Mus musculus [16] is “inactive”. In addition, the packed cell volume came to 45.5% with Mus musculus [8], 5.9% in the assay with Mus musculus [9] and 31.7% with Mus musculus [17].

On to `Cn1cc2c(n1)C(=O)C(Cl)=C(N1CC1)C2=O`, for which the inhibition in vivo at 5 mg/kg with Mus musculus [1] was 83.7%. The same compound returned an inhibition in vivo at 1 mg/kg with Mus musculus [18] of 72.9%. This compound yielded an inhibition in vivo at 10 mg/kg in the assay on Mus musculus [19] of 96.3%. In addition, the Survivors in the assay on Mus musculus [20] worked out at 6; with Mus musculus [21], 5; in the assay on Mus musculus [22], 0; with Mus musculus [6] it was 5. Moreover, the ascites volume in the assay on Mus musculus [23] is reported as 0.8 ml mouse-1; in the assay with Mus musculus [4], 0.7 ml mouse-1; with Mus musculus [27] it was 0.44 ml mouse-1. In addition, in the assay on Mus musculus [24], the “Average survival (days)” value worked out at 10.8. In addition, the values for the packed cell volume with Mus musculus [25], with Mus musculus [26] and in the assay with Mus musculus [9] were 12.7%, 8.4% and 36.2%, respectively. This compound also returned a T/C in the assay on Mus musculus [10] of 117%.

A word on the inhibition in vivo: it is the relative decrease from the control value, in per cent. Lower therefore signals a weak effect. By T/C is commonly meant the result in the treated group divided by that in the control group, in per cent.
